Test results as given in ChEMBL document CHEMBL4706672 (J Med Chem, 2021).
The source made the active and inactive calls. The rule behind the calls is not given here.

Legend:
MIA PaCa-2 = assay: Antiproliferative activity against human MIA PaCa-2 cells assessed as reduction in cell viability incubated for 3 days by MTT assay; type: functional, cell-based; conditions: MIA PaCa-2, 72 h
Procedure, shortened: (§1)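 MTT assay. Cells were seeded at 3000–6000/well and incubated overnight, then exposed to compound or DMSO vehicle for 3 days in RPMI-1640 or DMEM with 10% FBS at 37 °C, 5% CO2. MTT (3 mg/ml) was added for 3 h at 37 °C, formazan was dissolved in DMSO and absorbance read at 570 nm. IC50 from three independent experiments, mean ± SD.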

BXPC-3 [1] = assay: Antiproliferative activity against human BxPC-3 cells assessed as reduction in cell viability incubated for 3 days by MTT assay; type: functional, cell-based; conditions: BXPC-3, 72 h
HEK293 = assay: Antiproliferative activity against human HEK293 cells assessed as reduction in cell viability incubated for 24 hrs by MTT assay; type: functional, cell-based; conditions: HEK293, 24 h
Procedure, shortened: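 HEK-293 cells were treated with compound for 24 h, in parallel with the luciferase reporter assay. Viability was read by MTT absorbance at 570 nm, and IC50 was taken from three independent experiments.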

[2] = biological target: T1, Protein cereblon/Signal transducer and activator of transcription 3 (Homo sapiens, UniProt P40763+Q96SW2); assay: Protac activity at CRBN/STAT3 in human BxPC-3 cells assessed as effect on STAT3 expression level at 0.1 to 5 uM incubated for 16 hrs by western blot analysis; type: cell-based; conditions: dose 0.1-5 µM
Procedure, shortened: (§2)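 BxPC-3 cells seeded at 500 × 10^3 per well in 6-well plates, treated 16 h. Sonication lysis at 4 °C in Tris/NaCl/Triton/SDS buffer pH 7.4 with protease and phosphatase inhibitors, BCA protein assay, SDS-PAGE, PVDF transfer. Probed for STAT3, pSTAT3 and NQO1 with GAPDH loading control; fluorescent secondary detection.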

[3] = biological target: Signal transducer and activator of transcription 3 (Homo sapiens) (UniProt P40763); assay: Inhibition of STAT3 phosphorylation in human BxPC-3 cells at 5 uM after 16 hrs by western blot analysis; type: cell-based
Procedure, shortened: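 Cells were seeded in 6-well plates (BxPC-3 500 × 10^3, MIA PaCa-2 200 × 10^3 cells/well) and exposed to compound for 16 h. Lysis was at 4 °C by sonication in Tris/NaCl/Triton/SDS buffer, pH 7.4, with protease and phosphatase inhibitors. Lysates were run on SDS-PAGE, transferred to PVDF and probed for STAT3, pSTAT3 and NQO1 with GAPDH as loading control. Immunoblots were imaged on an Odyssey system.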

OVCAR-3 = assay: Antiproliferative activity against human OVCAR-3 cells assessed as reduction in cell viability incubated for 3 days by MTT assay; type: functional, cell-based; conditions: OVCAR-3, 72 h; procedure, shortened: as §1
[4] = Selectivity index, ratio of IC50 for antiproliferative activity against STAT3 knockout human OVCAR-3 cells to IC50 for wild type human OVCAR-3 cells; type: functional
[5] = biological target: T1, Protein cereblon/Signal transducer and activator of transcription 3; assay: Protac activity at CRBN/STAT3 in human OVCAR-3 cells assessed as depletion of STAT3 at 2 to 20 uM after 12 hrs by western blot analysis; type: cell-based; conditions: dose 2-20 µM
[6] = biological target: T1, Protein cereblon/Signal transducer and activator of transcription 3; assay: Protac activity at CRBN/STAT3 in human OVCAR-3 cells assessed as decrease in STAT3 phosphorylation at 2 to 20 uM after 6 hrs by western blot analysis; type: cell-based; conditions: dose 2-20 µM
[7] = biological target: T1, Protein cereblon/Signal transducer and activator of transcription 3; assay: Protac activity at CRBN/STAT3 in human OVCAR-3 cells assessed as decrease in STAT3 expression at 2 to 10 uM incubated for 24 hrs in presence of proteasome inhibitor MG132 by western blot analysis; type: cell-based; conditions: dose 2-10 µM
[8] = biological target: T1, Protein cereblon/Signal transducer and activator of transcription 3; assay: Protac activity at CRBN/STAT3 in human OVCAR-3 cells assessed as induction of STAT3 degradation at 1 to 20 uM incubated for 12 hrs in presence of competitive CRBN ligand pomalidomide by western blot analysis; type: cell-based; conditions: dose 1-20 µM
[9] = biological target: Protein cereblon/Signal transducer and activator of transcription 1-alpha/beta (Homo sapiens) (UniProt P42224+Q96SW2); assay: Protac activity at CRBN/STAT1 in human OVCAR-3 cells assessed as decrease in STAT1 expression levels at 2 to 20 uM after 12 hrs by western blot analysis; type: cell-based; conditions: dose 2-20 µM
[10] = biological target: T1, Protein cereblon/Signal transducer and activator of transcription 3; assay: Protac activity at CRBN/STAT3 in human BxPC-3 cells assessed as decrease in STAT3 expression level after 12 hrs by western blot analysis; type: cell-based
[11] = biological target: T1, Protein cereblon/Signal transducer and activator of transcription 3; assay: Protac activity at CRBN/STAT3 in human BxPC-3 cells assessed as induction of STAT3 degradation at 1 to 5 uM after 12 hrs in presence of proteasome inhibitor bortezomib by western blot analysis; type: cell-based; conditions: dose 1-5 µM
BXPC-3 [12] = assay: Reduction in NQO1 levels in human BxPC-3 cells at 1 to 10 uM incubated for 16 hrs by western blot analysis; type: functional, cell-based; conditions: dose 1-10 µM; procedure, shortened: as §2
[13] = system: G1 to S phase transition protein 1 homolog GSPT1 (Homo sapiens); assay: Protac activity at CRBN/STAT3 in human BxPC-3 cells assessed as effect on GSPT1 protein expression level at 1 to 10 uM incubated for 16 hrs by western blot analysis; conditions: dose 1-10 µM
BXPC-3 [14] = assay: Reduction in NQO1 levels in human BxPC-3 cells at 2 uM incubated for 16 hrs by western blot analysis; type: functional, cell-based; procedure, shortened: as §2
BXPC-3 [15] = assay: Binding affinity to PDI in human BxPC-3 cells assessed as thermal stability by measuring shift in melting temperature at 100 uM measured after 1 hr by cellular thermal shift assay; type: cell-based
[16] = biological target: NAD(P)H dehydrogenase [quinone] 1 (Homo sapiens) (UniProt P15559); assay: Binding affinity to NQO1 in human BxPC-3 cells assessed as thermal stability by measuring shift in melting temperature at 100 uM measured after 1 hr by cellular thermal shift assay; type: cell-based
[17] = biological target: Protein cereblon/E3 ubiquitin-protein ligase ZFP91 (Homo sapiens, UniProt Q96SW2+Q96JP5); assay: Protac activity at CRBN/ZFP91 in human BxPC-3 cells assessed as induction of ZF91 degradation at upto 3 uM incubated for 16 hrs by western blot analysis; type: cell-based; conditions: dose microM <=3, time 16.0 hrs
Procedure, shortened: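 BxPC-3 cells treated for 4, 16 or 24 h across a concentration series. ZFP91 immunoblotted against GAPDH; bands quantified by densitometry, DC50 calculated from dose-response curves of the densitometry.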

BXPC-3 [18] = assay: Antiproliferative activity against ZFP91 knockdown human BxPC-3 cells assessed as reduction in cell viability incubated for 48 hrs by MTT assay; type: functional, cell-based; conditions: BXPC-3, 48 h
Procedure, shortened: (§3)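 BxPC-3 cells were transfected with ZFP91 siRNA or scrambled control siRNA using Lipofectamine RNAiMAX in Opti-MEM, 5 pmol siRNA per complex. Compound was added together with the siRNA complex.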

BXPC-3 [19] = assay: Antiproliferative activity against human BxPC-3 cells harboring ZFP91siRNA assessed as reduction in cell viability incubated for 48 hrs by MTT assay; type: functional, cell-based; conditions: BXPC-3, 48 h; procedure, shortened: as §3
BXPC-3 [20] = assay: Inhibition of colony formation in human BxPC-3 cells assessed as reduction in colony formation at 0.06 to 0.5 uM incubated for 7 to 10 days in presence of NQO1 inhibitor dicoumarol; conditions: dose 0.06-0.5 µM

Row | Structure (SMILES) | IC50 (MIA PaCa-2) [µM] | IC50 (BXPC-3 [1]) [µM] | IC50 (HEK293) [µM] | other results
1 | O=C(COc1cccc2c1C(=O)N(C1CCC(=O)NC1=O)C2=O)NCCOCCOCCOCCNC(=O)c1cc2c(o1)C(=O)c1ccccc1C2=O (stereo not drawn) | 3.7 | 6 | – | –
2 | CN1C(=O)CCC(N2C(=O)c3cccc(NCCCCCC4CCN(CCNC(=O)c5cc6c(o5)C(=O)c5ccccc5C6=O)CC4)c3C2=O)C1=O (stereo not drawn) | 2.7 | 3.4 | > 30 | Activity [2]: inactive; inhibition [3]: Active
3 | O=C1CCC(N2C(=O)c3cccc(NCCN4CCN(CCNC(=O)c5cc6c(o5)C(=O)c5ccccc5C6=O)CC4)c3C2=O)C(=O)N1 (stereo not drawn) | 18.1 | 25.6 | – | –
4 | O=C1CCC(N2Cc3c(CCCCCNC(=O)c4cc5c(o4)C(=O)c4ccccc4C5=O)cccc3C2=O)C(=O)N1 (stereo not drawn) | 6.4 | 13.8 | – | –
5 | O=C1CCC(N2C(=O)c3cccc(NCCOCCNC(=O)c4cc5c(o4)C(=O)c4ccccc4C5=O)c3C2=O)C(=O)N1 (stereo not drawn) | 2.6 | 4.6 | – | –
6 | O=C1CCC(N2C(=O)c3cccc(NCCOCCOCCNC(=O)c4cc5c(o4)C(=O)c4ccccc4C5=O)c3C2=O)C(=O)N1 (stereo not drawn) | 1.3 | 4.3 | – | IC50 (OVCAR-3): 0.3 µM; Ratio IC50 [4]: >6; Activity [5]: Active; Activity [6]: Active; Activity [7]: Active; Activity [8]: Active; Activity [9]: Active; DC50 [10]: 7.8 µM; Activity [11]: Active; Activity (BXPC-3 [12]): Active; Activity [13]: inactive
7 | CC(=O)c1cc2c(o1)C(=O)c1ccccc1C2=O [NAPABUCASIN] | 1.2 | 1.4 | 10.4 | DC50 [10]: 2.1 µM; inhibition (BXPC-3 [14]): Active; Activity (BXPC-3 [15]): Active; Activity [16]: Active; Activity [17]: inactive; IC50 (BXPC-3 [18]): 1.8 µM; IC50 (BXPC-3 [19]): 1.3 µM; inhibition (BXPC-3 [20]): Active
8 | O=C1CCC(N2C(=O)c3ccc(NCCOCCOCCNC(=O)c4cc5c(o4)C(=O)c4ccccc4C5=O)cc3C2=O)C(=O)N1 (stereo not drawn) | – | – | > 10 | –
9 | O=C1CCC(N2C(=O)c3cccc(C#CCCCNC(=O)c4cc5c(o4)C(=O)c4ccccc4C5=O)c3C2=O)C(=O)N1 (stereo not drawn) | 2.1 | 5.3 | 18.6 | –
10 | O=C1CCC(N2C(=O)c3cccc(NCCCNC(=O)c4cc5c(o4)C(=O)c4ccccc4C5=O)c3C2=O)C(=O)N1 (stereo not drawn) | 2.7 | 3.5 | – | –
11 | O=C1CCC(N2C(=O)c3cccc(NCCCCNC(=O)c4cc5c(o4)C(=O)c4ccccc4C5=O)c3C2=O)C(=O)N1 (stereo not drawn) | 1.6 | 4.1 | – | –
12 | O=C1CCC(N2C(=O)c3cccc(NCCOCCOCCOCCNC(=O)c4cc5c(o4)C(=O)c4ccccc4C5=O)c3C2=O)C(=O)N1 (stereo not drawn) | 2.1 | 4.5 | 11.2 | –
13 | Cc1ncsc1-c1ccc(CNC(=O)[C@@H]2C[C@@H](O)CN2C(=O)[C@@H](NC(=O)COCCOCCNC(=O)c2cc3c(o2)C(=O)c2ccccc2C3=O)C(C)(C)C)cc1 | 14.5 | > 30 | > 30 | –
14 | O=C1CCC(N2C(=O)c3cccc(NCCC4CCN(CCNC(=O)c5cc6c(o5)C(=O)c5ccccc5C6=O)CC4)c3C2=O)C(=O)N1 (stereo not drawn) | 1.1 | 1.1 | – | –
